From PubChem
Shown are actives, neighbours in structure and some others; about 3% of the full set was active somewhere.
T cruzi repl = blocks replication of Trypanosoma cruzi; T. cruzi beta-gal in NIH3T3, luminescence, 90 h; 300,000 compounds, 1.4% hits; inhibition, % (concentration not given with the values); AID 1885;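 active = mean inhibition across valid replicates above about 55%, limit read from the data; inconclusive = mean below that limit but half or more replicates reach it; inactive = mean below it, under half of replicates reach it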;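 note: signal also drops with host cell toxicity which is not excluded here; 0% = plate median of DMSO wells and 100% = zero luminescence signal; higher percent means less beta-gal luminescence so fewer parasites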
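System: NIH/3T3 fibroblasts plus reporter T. cruzi. Medium: DMEM plus 2% FBS. Probe or stimulus: 5000 reporter trypomastigotes per well. Compound: single 50 nL compound addition per well in DMSO. Incubation: co-culture of at least 90 h after 3 h attachment. Detection: GalScreen β-gal luminescence, detergent lysis, 60 min. Evaluation: parasite load inhibition, %.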
Glyco luc inh = N-linked glycosylation inhibition | D54 ERlucT glycosylation luciferase reporter, 24 h; percent of 100 nM tunicamycin response | 360,000 compounds, 0.23% hits | reporter increase, % at 12.5 µM;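 active = mean luciferase reporter signal, scaled so untreated is 0 and the glycosylation-blocking control 100, at or above a set limit in every replicate; inconclusive = mean reaches the limit but not every replicate does; inactive = mean below the limit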;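 note: luciferase carries N-glycosylation sites so blocking glycosylation raises the light; 0% = median of neutral control wells and 100% = median of 100 nM tunicamycin wells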
HSF-1 act = increases HSF-1 driven luciferase reporter signal; NIH3T3-HGL HSF-1 luciferase reporter, MG132, 8 h; 100% = twice DMSO control signal; activation, % at 9 µM; 300,000 compounds, 1.7% hits;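 active = mean replicate activation of at least 50% with a set share of replicates each reaching 50%; inconclusive = only one of those two conditions met; inactive = mean below 50% and too few replicates reaching it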;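 note: 0% = median of the neutral control wells and 100% = twice that signal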
PfHsp90 set2 = growth inhibition of yeast expressing Plasmodium Hsp90; S. cerevisiae expressing PfHsp90, BacTiter-Glo ATP, 48 h; yeast lacking PDR1 and PDR3 efflux regulators; inhibition, % at 9.4 µM; 310,000 compounds, 0.32% hits;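 active = every replicate shows inhibition above about 80%, whatever the replicate mean, limit read from the data; inconclusive = mean inhibition reaches the set limit but some replicate falls short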;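 note: 0% = DMSO neutral controls and 100% = 20 µM radicicol positive controls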
PvdQ acylase = P. aeruginosa PvdQ acylase inhibition; purified PvdQ acylase, fluorescence plate reader; AID 488965; 340,000 compounds, 0.063% hits; inhibition, % at 10 µM; in the data active = inhibition above about 30%, passing the limit was not always enough; inconclusive = no clear call, values can overlap the other calls;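 note: 0% = vehicle neutral wells and 100% = reference inhibitor wells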
CaV13 FRET inh = Disruptors of the CACNA1D IQ motif to Ca2+-dependent inactivation inhibitor domain association, primary screening, Förster resonance energy transfer in intact living … | AID 743397 | HEK cells, CFP/YFP FRET ICDI-IQ, plate reader, 10 min; percent FRET-ratio fall versus neutral wells | 340,000 compounds, 0.098% hits | inhibition, % at 12.3 µM;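 active = mean replicate inhibition of at least 30% and at least 1% of replicates passing that level; inconclusive = only one of the two criteria is met; inactive = neither criterion is met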;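 note: 0% = median of the neutral control wells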
Starred values were filed as active, the others as inactive; ? = inconclusive; · = no result shown; + = active, no number.

SMILES | T cruzi repl | Glyco luc inh | HSF-1 act | PfHsp90 set2 | PvdQ acylase | CaV13 FRET inh
COc1ccc(N2CCN(c3oc(COc4ccccc4)nc3C#N)CC2)cc1 | · | -3 | · | 21 | -13 | -4
CN(C)S(=O)(=O)c1ccc(N2CCCC2)c(C(=O)Nc2nccs2)c1 | · | 79* | · | -8 | -14 | -2
Cc1cc(NC(=O)CSc2nc(C(C)C)nc3sc(C)c(C)c23)no1 | -4 | 2 | 5 | -5 | -4 | -8
Cc1cc(C)c(S(=O)(=O)c2ccc(Cl)cc2C)c(Cl)n1 | 56* | -3 | -5 | -7 | -12 | -7
CCC12CN3CC(CC)(CN(C1)C3c1ccc([N+](=O)[O-])o1)C2=O (stereo not given) | 60* | 2 | 12 | -11 | 0 | 9
Cn1c(=O)oc2cc(S(=O)(=O)NCCC(=O)NC3CCCc4ccccc43)ccc21 (stereo not given) | -22 | -3 | 3 | 27 | -9 | -7
Cc1c2c(n3c(nc4ccccc43)c1C#N)N(CCN1CCOCC1)CC2 | 5 | 1 | -4 | 1 | -16 | +
O=C(CCC1CCCN(Cc2cccc(Cl)c2)C1)NCc1ccccc1F (stereo not given) | 61* | -2 | 5 | 1 | -4 | -7
O=[N+]([O-])c1ccc(Sc2cc[n+]([O-])c3ccccc23)c([N+](=O)[O-])c1 | -25 | 28* | 45 | -40 | -1 | -2
CCOc1ccccc1OCCOCCN1CCN(Cc2ccccc2)CC1 | 61* | -1 | 16 | 23 | -4 | -3
CC(C)c1csc(CN2CCN(Cc3ccccc3)C(CCO)C2)n1 (stereo not given) | 5 | 1 | -6 | · | -6 | -6
CCCC(=O)N(Cc1cc2cc(OC)ccc2[nH]c1=O)c1ccc(OC)cc1 | · | 0 | · | · | · | -5
CNC(=O)c1[nH]nc2c1CCc1cc(OC)ccc1-2 | 20 | 4 | 11 | -4 | -12 | -18
COc1cccc(C(=O)N2CCC[C@@H]2C(=O)N2CCC[C@H]2C(=O)NCc2ccccc2)c1 | · | · | · | · | · | -5
CCOC1=C2[C@H](c3ccc(Cl)cc3)N(S(=O)(=O)c3ccc(C)cc3)C[C@H]2n2c(=O)n(-c3ccccc3)c(=O)n2C1 | · | 2 | · | · | · | -6
Cc1ccc(C)c(N=Nc2ccc(O)c3ncccc23)c1 | 31 | -17 | -27 | 2 | 13 | -5
CCOC(=O)N1CCN(C(=O)C(=O)c2cn(CC(=O)N3CCCCCC3)c3ccccc23)CC1 | 43 | 0 | 7 | -4 | 6 | ·
COc1ccccc1-c1noc2c1C(=O)N(Cc1cn(Cc3ccccc3)nn1)CC2 | · | -2 | · | · | · | -10
Cc1cccc(/C=C/C(=O)c2ccc(NC3=NCCCS3)cc2)c1 | 55* | 4 | 74* | -9 | 3 | -2
Cn1nc(C(C)(C)C)cc1C(=O)NCC1CCN(C(=O)C(=O)c2cc3ccccc3o2)CC1 | · | · | · | · | · | -9
COc1ccc(C(=O)NC(=S)N(C)C2CCCCC2)cc1Br | 60* | 2 | 9 | -45 | -8 | ·
C=C[C@@H]1c2cc(C)ccc2N(S(=O)(=O)c2ccc(C)cc2)[C@H](c2ccccc2)C1(C#N)S(=O)(=O)c1ccccc1 (stereo not given in full) | · | -5 | · | -35 | -2 | -6
COc1cccc(C(=O)N2CCC[C@@H]2C(=O)N2CCC[C@@H]2C(=O)NCc2ccccc2)c1 | · | · | · | · | · | -4
O=C1c2ccccc2C(=O)c2c1oc(C(F)(F)F)c2C(=O)c1ccccc1 | 59* | -2 | -80 | -85 | -16 | -1
Cc1ccc(SC(CC(=O)c2ccc(F)cc2)C(=O)O)cc1 (stereo not given) | 1 | 2 | 2 | 25 | 4 | -3
SMILES | T cruzi repl | Glyco luc inh | HSF-1 act | PfHsp90 set2 | PvdQ acylase | CaV13 FRET inh
COc1cc2c(c(OC)c1OC)[C@@]1(c3ccccc3)CCCCC[C@H]1[C@@H]2NC(=O)C(F)(F)F | · | · | · | · | · | -2
COc1ccc2[nH]c(C)c(CCN(Cc3cccs3)C(=S)Nc3ccccc3)c2c1 | 58* | -1 | -1 | -1 | 1 | -9
Cc1ccc(C(=O)c2cn[nH]c2-c2cc(Cl)ccc2O)cc1 | -17 | -2 | 12 | 5 | -37 | -8
COc1ccc(-c2cc(=Nc3ccc(C(=O)O)cc3)c3cc(C)ccc3o2)cc1 | 16 | -17 | 57* | · | -5 | 5
COC(=O)c1sc(-c2ccc(Cl)cc2)cc1NC(=O)COCC(=O)O | -7 | 0 | 0 | 0 | -2 | -3
O=C(O)c1cccc(N/N=C/c2cc(Br)cc(Br)c2O)c1 | 5 | 2 | 4 | 110* | 9 | -5
NNC(=O)c1cc2c(s1)-c1cc(Cl)ccc1SC2 | 5 | 1 | -8 | -1 | -6 | -6
C[C@H](NC(=O)c1nc[nH]c1C(=O)N[C@@H](Cc1ccccc1)C(=O)OC(C)(C)C)C(=O)OCc1ccccc1 | -8 | -1 | 20 | 6 | -6 | 35*
COc1cccc(N2C(C(C)=O)=NN(c3ccccc3)C2c2ccc(N3CCOCC3)cc2)c1 (stereo not given) | 77* | -8 | -11 | 0 | 5 | -5
CC1(C(=O)Nc2ccc3c(c2)OCO3)Cc2c(-c3cccc(C(N)=O)c3)ccnc2O1 (stereo not given) | · | 18 | · | · | · | -5
Clc1ccc(SCc2nc3ccccc3[nH]2)cc1 | -5 | -2 | 56* | -9 | -2 | -8
COc1ccc(OCc2nnnn2-c2ccccc2)cc1 | -7 | -1 | 55* | 2 | -5 | -4
COc1cc(SC)ccc1C(=O)Nc1ccc2c(c1)CCC2 | 1 | -7 | 93* | -1 | 7 | -18
S=C(Nc1ccc(Nc2ccccc2)cc1)NC1CCCCCC1 | 55* | -6 | 14 | -11 | -5 | -1
CCCCCCCCC/C(=N\O)c1ccccn1 | 63* | -7 | 36 | 111* | 2 | -4
CC(C)C[C@H]1CNC(=O)C(=O)N1C[C@@H]1CCCN1C[C@H](Cc1ccccc1)N1C[C@H](Cc2ccccc2)N(CCc2ccccc2)C(=O)C1=O | · | · | · | · | · | -6
CC(C)c1ccc2oc(-c3ccc(N)cc3)nc2c1 | 13 | -20 | -16 | · | -18 | -5
O=C(Cn1ncc(Cl)c(Cl)c1=O)N1CCOCC1 | 28 | 20 | 15 | -4 | -14 | -5
Oc1c(C(c2ccc(Cl)cc2)N2CCCC2)cc(Cl)c2cccnc12 (stereo not given) | 70* | 21 | -35 | 128* | -4 | -38
Cc1ccc(-c2noc(CCC(=O)Nc3ccccc3C)n2)cc1 | -8 | 3 | -4 | -6 | -8 | -4
COC(=O)c1c(-c2ccc(N(C)C)cc2)oc2c1C(OC)CCC2 (stereo not given) | · | · | · | · | · | -11
COc1cc(C2c3[nH]c4ccccc4c3CC3COC(=O)N32)cc(OC)c1O (stereo not given) | · | 36* | · | 17 | -8 | -6
CC(C)[C@H](NC(=O)c1ccccc1Cl)C(=O)OCC(=O)NCc1ccc2c(c1)OCO2 | · | 0 | · | -12 | -5 | -5
N=c1c2c(ncn1Cc1ccco1)Oc1ccc3ccccc3c1C2c1ccccc1 (stereo not given) | 45 | 0 | -18 | -33 | -14 | -4
C[C@@H]1CN([C@@H](C)CO)C(=O)CCCn2nncc2CO[C@@H]1CN(C)S(=O)(=O)c1ccc(Oc2ccccc2)cc1 | · | 2 | · | · | · | -4
